Measurements from ChEMBL document CHEMBL4354800, “Amphiphilic nebramine-based hybrids Rescue legacy antibiotics from intrinsic resistance in multidrug-resistant Gram-negative bacilli” (Eur J Med Chem, 2019).

Assays:
Pseudomonas aeruginosa [1] = assay: Potentiation of minocycline-induced antibacterial activity against MDR/XDR Pseudomonas aeruginosa isolate 100036 harboring GyrA T83I mutant assessed as fold reduction in minocycline MIC at 7.5 uM incubated for 18 hrs by broth microdilution method; format: functional
Pseudomonas aeruginosa [2] = assay: Potentiation of rifampicin-induced antimicrobial activity against MDR/XDR Pseudomonas aeruginosa isolate PA264-104354 harboring GyrA Thr83Ile mutant assessed as rifampicin MIC80 incubated for 18 hrs by broth microdilution method (reference value: 16 microg/ml); format: functional; conditions: isolate PA264-104354, 18 h
Acinetobacter baumannii [3] = assay: Synergistic antibacterial activity against multidrug-resistant Acinetobacter baumannii AB027 assessed as fractional inhibitory concentration index in presence of rifampicin incubated for 18 hrs by broth dilution method; format: functional
Acinetobacter baumannii [4] = assay: Potentiation of rifampicin-induced antibacterial activity against multidrug-resistant Acinetobacter baumannii AB031 assessed as fold reduction in rifampicin MIC at 7.5 uM incubated for 18 hrs by broth dilution method; format: functional
In short: (§1)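 CLSI broth microdilution. Overnight cultures were set to 0.5 McFarland in saline, diluted 1:50 in Mueller-Hinton broth to a final 5 × 10^5 CFU/mL, and incubated 18 h at 37 °C against 2-fold antibiotic dilutions. A fixed adjuvant level was present throughout. MIC = lowest concentration with no visible turbidity, confirmed at 590 nm. Potentiation = fold drop in antibiotic MIC versus antibiotic alone.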

Pseudomonas aeruginosa [5] = assay: Potentiation of rifampicin-induced antimicrobial activity against MDR/XDR Pseudomonas aeruginosa isolate 91433 devoid of GyrA Thr83Ile mutant assessed as rifampicin MIC80 incubated for 18 hrs by broth microdilution method (reference value: 16 microg/ml); format: functional; conditions: isolate 91433, 18 h
Pseudomonas aeruginosa [6] = assay: Potentiation of minocycline-induced antimicrobial activity against MDR/XDR Pseudomonas aeruginosa isolate 100036 harboring GyrA Thr83Ile mutant assessed as minocycline MIC50 incubated for 18 hrs by broth microdilution method (reference value: 16 microg/ml); format: functional; conditions: isolate 100036, 18 h
Pseudomonas aeruginosa [7] = assay: Potentiation of rifampicin-induced antimicrobial activity against MDR/XDR Pseudomonas aeruginosa isolate PA259-96918 harboring GyrA Thr83Ile mutant assessed as rifampicin MIC80 incubated for 18 hrs by broth microdilution method (reference value: 16 microg/ml); format: functional; conditions: isolate PA259-96918, 18 h
Pseudomonas aeruginosa [8] = assay: Potentiation of moxifloxacin-induced antibacterial activity against MDR/XDR Pseudomonas aeruginosa isolate 101243 devoid of GyrA T83I mutant assessed as fold reduction in moxifloxacin MIC at 9 uM incubated for 18 hrs by broth microdilution method; format: functional; in short: as §1
Pseudomonas aeruginosa [9] = assay: Potentiation of rifampicin-induced antibacterial activity against wild type Pseudomonas aeruginosa PAO1 assessed as fold reduction in rifampicin MIC at 9 uM incubated for 18 hrs by broth microdilution method; format: functional; in short: as §1
Pseudomonas aeruginosa [10] = assay: Potentiation of minocycline-induced antibacterial activity against MDR/XDR Pseudomonas aeruginosa isolate PA260-97103 harboring GyrA T83I mutant assessed as fold reduction in minocycline MIC at 9 uM incubated for 18 hrs by broth microdilution method; format: functional
Pseudomonas aeruginosa [11] = assay: Potentiation of ciprofloxacin-induced antibacterial activity against MDR/XDR Pseudomonas aeruginosa isolate PA262-101856 harboring GyrA T83I mutant assessed as fold reduction in ciprofloxacin MIC at 9 uM incubated for 18 hrs by broth microdilution method; format: functional
Pseudomonas aeruginosa [12] = assay: Potentiation of moxifloxacin-induced antibacterial activity against MDR/XDR Pseudomonas aeruginosa isolate PA260-97103 harboring GyrA T83I mutant assessed as fold reduction in moxifloxacin MIC at 9 uM incubated for 18 hrs by broth microdilution method; format: functional; in short: as §1
Klebsiella pneumoniae = assay: Synergistic antibacterial activity against Klebsiella pneumoniae 113250 assessed as fractional inhibitory concentration index in presence of minocycline incubated for 18 hrs by broth dilution method; format: functional
In short: (§2)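 Checkerboard titration of the adjuvant against the antibiotic, run under the CLSI microdilution conditions (MHB, 5 × 10^5 CFU/mL, 18 h, 37 °C). Each agent's FIC is its MIC in combination divided by its MIC alone; FICI is the sum of the two FICs. FICI ≤0.5 was read as synergy, >0.5–4.0 as no interaction, and >4.0 as antagonism.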

Escherichia coli [13] = assay: Potentiation of rifampicin-induced antibacterial activity against Escherichia coli 107115 assessed as fold reduction in rifampicin MIC at 4.1 uM incubated for 18 hrs by broth dilution method; format: functional
In short: (§3)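 Antibiotic MIC determined by CLSI broth microdilution (MHB, 5 × 10^5 CFU/mL, 18 h, 37 °C), once alone and once with a fixed concentration of the adjuvant. Potentiation is the ratio of the antibiotic MIC alone to its MIC in the presence of the adjuvant.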

Pseudomonas aeruginosa [14] = assay: Antimicrobial activity against XDR Pseudomonas aeruginosa isolate PA264 infected in Galleria mellonella larvae assessed as increase in survival rate co-administered with rifampicin at 2 hrs post-inoculation measured every 6 hrs for upto 24 hrs; format: functional, organism-based
In short: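 G. mellonella larvae each received an injection of about 5 CFU of PA264 (culture adjusted to 0.5 McFarland, then diluted in PBS to 5 × 10^2 CFU/mL) and were held 2 h at 37 °C. A single injection followed: rifampicin plus adjuvant at 25+25, 50+50 or 75+75 mg/kg, or PBS. Larvae were kept at 37 °C and scored every 6 h up to 24 h; no response to touch counted as dead. Total n=30 per group; Kaplan-Meier analysis.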

Acinetobacter baumannii [15] = assay: Antimicrobial activity against multidrug-resistant Acinetobacter baumannii AB110193 incubated for 18 hrs by broth dilution method; format: functional; conditions: AB110193, 18 h
In short: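 Broth microdilution per CLSI: overnight cultures set to 0.5 McFarland in saline, diluted 1:50 in Mueller-Hinton broth to a final 5 × 10^5 CFU/mL, added to 2-fold serial dilutions, incubated 18 h at 37 °C; MIC is the lowest concentration without visible turbidity, confirmed at 590 nm.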

Enterobacter cloacae = assay: Potentiation of minocycline-induced antibacterial activity against Enterobacter cloacae 117029 assessed as fold reduction in minocycline MIC at 4.1 uM incubated for 18 hrs by broth dilution method; format: functional; in short: as §3
Pseudomonas aeruginosa [16] = assay: Potentiation of rifampicin-induced antibacterial activity against wild type Pseudomonas aeruginosa PAO1 assessed as fold reduction in rifampicin MIC at 4.1 uM incubated for 18 hrs by broth microdilution method; format: functional; in short: as §1
Acinetobacter baumannii [17] = assay: Synergistic antibacterial activity against multidrug-resistant Acinetobacter baumannii AB92247 assessed as fractional inhibitory concentration index in presence of minocycline incubated for 18 hrs by broth dilution method; format: functional
[18] = Toxicity in Galleria mellonella larvae assessed as tolerability by measuring larval survival at 100 mg/kg incubated for > 96 hrs; format: organism-based; conditions: in vivo
In short: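 Uninfected G. mellonella larvae, ten per group, were injected with agent alone at 100 or 200 mg/kg. Larvae were held at 37 °C and monitored for survival for 96 h.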

Escherichia coli [19] = assay: Synergistic antibacterial activity against Escherichia coli ATCC 25922 assessed as fractional inhibitory concentration index in presence of rifampicin incubated for 18 hrs by broth dilution method; format: functional; in short: as §2

COc1c(N2C[C@@H]3CCCN(CCCCCCCCCCCCO[C@@H]4[C@@H](O)[C@H](N)C[C@H](N)[C@H]4O[C@H]4O[C@H](CN)[C@@H](O)C[C@H]4N)[C@@H]3C2)c(F)cc2c(=O)c(C(=O)O)cn(C3CC3)c12.Cl.Cl.Cl.Cl.Cl
fold change (FC) (Pseudomonas aeruginosa [1]): 32
MIC80 (Pseudomonas aeruginosa [2]): 0.13 µg/mL
fractional inhibitory concentration index (FICI) (Acinetobacter baumannii [3]): 0.031 - 0.047
fold change (FC) (Acinetobacter baumannii [4]): 64
MIC80 (Pseudomonas aeruginosa [5]): 0.13 µg/mL
MIC50 (Pseudomonas aeruginosa [6]): 0.5 µg/mL
MIC80 (Pseudomonas aeruginosa [7]): 0.13 µg/mL

Cl.Cl.Cl.Cl.Cl.Cl.NC[C@H]1O[C@H](O[C@H]2[C@H](OCCCCCCCCCCN3CCN(Cc4cccc5ccccc45)CC3)[C@@H](O)[C@H](N)C[C@@H]2N)[C@H](N)C[C@@H]1O
fold change (FC) (Pseudomonas aeruginosa [8]): 8
fold change (FC) (Pseudomonas aeruginosa [9]): 256
fold change (FC) (Pseudomonas aeruginosa [10]): 64
fold change (FC) (Pseudomonas aeruginosa [11]): 8
fold change (FC) (Pseudomonas aeruginosa [12]): 128

Cl.Cl.Cl.Cl.Cl.NC[C@H]1O[C@H](O[C@H]2[C@H](OCCCCCCCCCCCCN3CCN(c4cc5c(cc4F)c(=O)c(C(=O)O)cn5C4CC4)CC3)[C@@H](O)[C@H](N)C[C@@H]2N)[C@H](N)C[C@@H]1O
fractional inhibitory concentration index (FICI) (Klebsiella pneumoniae): 0.504
fold change (FC) (Escherichia coli [13]): >=256
Activity (Pseudomonas aeruginosa [14]): Dose-dependent effect
MIC (Acinetobacter baumannii [15]): > 128 µg/mL
fold change (FC) (Enterobacter cloacae): 16
fold change (FC) (Pseudomonas aeruginosa [16]): >=256
fractional inhibitory concentration index (FICI) (Acinetobacter baumannii [17]): 0.531
Activity [18]: Non-Toxic
fractional inhibitory concentration index (FICI) (Escherichia coli [19]): 0.133
